High-throughput results deposited in PubChem by several laboratories.
An excerpt weighted towards active compounds, which were near 2.6% of everything screened.
CHT block: inhibitors of human choline transporter CHT. Q9GZV3. CHT-expressing cells, membrane potential dye, choline response; hits give low values. B-score at 10 µM. actives 0.86% (n = 310,000). AID 488975;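 active means B-score over 3 SD under the library average, and starting fluorescence ratio not unusually high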;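 further: choline stimulus applied at its EC90 after an EC20 pre-addition; B-score computed on integrated fluorescence ratio after choline addition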
Rad51 HR inh: blocks human Rad51 in homologous recombination; actives 0.085% (n = 200,000); hRad51 DNA strand exchange, fluorescence dequenching; Q06609; inhibition, % at 10 µM; AID 1385;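 active means inhibition above 40% at the single screening dose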;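 further: 0% = DMSO control wells and 100% = blanks with heterologous ssDNA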
Target sequence (Q06609 whole entry, looked up): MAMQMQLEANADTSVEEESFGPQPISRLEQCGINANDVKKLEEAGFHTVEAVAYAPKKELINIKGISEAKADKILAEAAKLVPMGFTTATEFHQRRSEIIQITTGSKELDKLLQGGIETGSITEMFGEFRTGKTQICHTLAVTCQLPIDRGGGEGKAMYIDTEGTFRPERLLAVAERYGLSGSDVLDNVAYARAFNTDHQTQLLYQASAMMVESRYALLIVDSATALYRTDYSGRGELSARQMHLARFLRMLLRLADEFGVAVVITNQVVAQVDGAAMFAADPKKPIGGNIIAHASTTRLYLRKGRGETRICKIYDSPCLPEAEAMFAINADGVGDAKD
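Test system – preformed human Rad51 ssDNA filaments · Reagent – Donor/quencher-labelled 47-bp dsDNA substrate · Incubation – 37 °C 15-min filament assembly, 30-min compound preincubation, 15-min exchange · Signal – FRET fluorescence dequenching, excitation 485 nm, emission 520 nm · Read-out – percent inhibition from fluorescence, normalised to plate control and blank means · Benchmarks – plate control and blank wells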
KCC2 mod: modulates chloride dependent transport by human KCC2. Q9H2X9. KCC2 cells, thallium flux FluoZin-2 fluorescence. B-score of Tl+ flux slope (higher = more flux/activation; lower = inhibition) at 10 µM. actives 2.2% (n = 190,000). AID 1456;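 active means thallium flux slope and its plate-corrected score both differing from the plate sample mean at a set confidence after two filtering rounds, in either direction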;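 further: slope of fluorescence scaled to starting intensity during 10 to 20 s after thallium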
CHT PAM: allosteric activators of human choline transporter CHT | Q9GZV3 | CHT-expressing cells, membrane potential dye, choline EC20; hits give high values; LV-AA mutant CHT in HEK293 cells | B-score at 10 µM | actives 0.49% (n = 310,000) | AID 488977;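 active means initial fluorescence not abnormally high and integrated response B-score, plate-corrected, over 3 SD above library mean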
KCC2 sec1: confirmation of human KCC2 transport modulators; shares compounds with KCC2 mod; HEK293-KCC2, thallium flux, FluoZin2 fluorescence; hits give high values; normalised thallium flux (F/F0 slope) at 10 µM; actives 15% (n = 3,700); AID 1713;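 active means thallium flux slope above the same plate's solvent-only control mean plus 3 SD; inconclusive means the two replicate wells disagree; inactive means no significant difference from solvent-only control wells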
KCC2 bumet counter: bumetanide-insensitive thallium flux in KCC2 cells with ouabain, counter-screen; shares compounds with KCC2 mod; HEK293-KCC2 + bumetanide/ouabain, thallium flux FluoZin2; hits give high values; normalized thallium flux at 10 µM; actives 49% (n = 3,700); AID 1714;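 active means thallium entry rate above the same plate's blocked-transporter control wells by more than 3 SD; inconclusive means the two repeat wells disagree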;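 further: raw slope of fluorescence over initial fluorescence between 10 and 20 s after thallium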
KCC2 sec2: confirmation of human KCC2 transport modulators. shares compounds with KCC2 mod. HEK293-KCC2, thallium flux FluoZin2 fluorescence; actives lie on both sides; F/F0 rise rate, 10–20 s post-thallium. normalized thallium flux at 10 µM. actives 23% (n = 3,700);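 active means thallium flux slope more than 3 SD above or below the plate's solvent-only control mean, mostly below; inconclusive means the two repeat wells disagreed; inactive means no significant shift from solvent-only controls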;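 further: raw slope with 0.1% DMSO as baseline and bumetanide as block control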
HEK293 Tl flux: acts in parental HEK cells, KCC2 counter-screen | shares compounds with KCC2 mod | HEK293 parental cells, thallium flux FluoZin2, ouabain; baseline-ratio fluorescence slope, 10–20 s after thallium | thallium flux rate (normalised fluorescence) at 10 µM | actives 46% (n = 3,700) | AID 1716;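 active means thallium flux rate significantly above the same plate's solvent-only control wells, beyond their mean plus 3 SD; inconclusive means the two replicate wells gave conflicting results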
KCC2 retest ouab: confirmation of human KCC2 modulators with ouabain | raw Tl+ flux slope (below DMSO = inhibition, above = activation) at 10 µM | shares compounds with KCC2 mod | HEK293-KCC2, thallium flux FluoZin2 fluorescence; bidirectional: low = inhibitor, high = activator | AID 1717 | actives 48% (n = 3,700);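 active means thallium flux slope beyond 3 SD from same-plate DMSO control mean in most replicates, usually higher, sometimes lower; inconclusive means repeat tests gave conflicting results; inactive means no significant difference from controls in most replicates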;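 further: slope of initial-normalized fluorescence between seconds 10 and 20 after thallium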
HEK293 Tl flux2: acts in parental HEK cells, second KCC2 counter-screen; HEK293 parental, thallium flux FluoZin-2 fluorescence slope; shares compounds with KCC2 mod; actives 33% (n = 3,700); AID 1718; thallium flux slope at 10 µM;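 active means thallium flux slope above the same plate's solvent-control mean plus 3 SD in both duplicate wells; inconclusive means duplicate wells that disagreed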;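 further: run without ouabain in cells lacking the KCC2 cotransporter; slope of fluorescence scaled to its starting value between 10 and 20 s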
The depositor's hits bear a star.

For O=C(CSc1nnc(-c2ccco2)n1Cc1ccccc1)c1ccc(F)cc1 the results were CHT block inactive, Rad51 HR inh -1, KCC2 mod -6.1*, CHT PAM inactive, KCC2 sec1 0.0059, KCC2 bumet counter inconclusive, KCC2 sec2 0.021*, HEK293 Tl flux 0.0055*, KCC2 retest ouab 0.012* and HEK293 Tl flux2 inconclusive.
Screening COc1ccc(/C=N/Nc2nc(-c3ccc(Cl)cc3)cc(C(F)(F)F)n2)c(OC)c1 returned CHT block inactive, Rad51 HR inh 3, KCC2 mod -0.052 and CHT PAM inactive.
`O=C(O)Cc1sc(Nc2cccc3ccccc23)nc1-c1ccc(F)cc1` gave CHT block inactive and CHT PAM inactive.
CCN(CC)C(=O)Cn1cc(S(=O)(=O)CC(=O)N2CCOCC2)c2ccccc21 was read as CHT block inactive and CHT PAM inactive.
`Cc1ccc(SCc2ccc(C(=O)N3CCCC3)cc2)cc1` gave CHT block inactive, Rad51 HR inh 8, KCC2 mod -1.2 and CHT PAM inactive.
Screening CCc1cc2ccc(OC)cc2nc1SCC(=O)N1CCN(C(=O)c2ccco2)CC1 returned CHT block inactive, Rad51 HR inh -11, KCC2 mod -4.1*, CHT PAM inactive, KCC2 sec1 0.0057, KCC2 bumet counter 0.0039, KCC2 sec2 0.024*, HEK293 Tl flux 0.0052*, KCC2 retest ouab 0.012* and HEK293 Tl flux2 0.0084*.
For CCOC(=O)c1cc(-c2ccc(/C=C3/C(=O)N(c4ccc(C(=O)O)cc4)N=C3C)o2)ccc1Cl the results were CHT block inactive and CHT PAM inactive.
`COc1ccc(S(=O)(=O)N2CCCCC2)cc1NC(=O)Cc1sc(C)nc1-c1ccc(F)cc1` gave CHT block inactive and CHT PAM inactive.
Cc1ccc(C(=O)N(CN2CCCC2=O)c2ccccc2)cc1C was read as CHT block inactive, Rad51 HR inh 0, CHT PAM inactive, KCC2 sec1 0.0086, KCC2 bumet counter 0.0064, KCC2 sec2 0.028, HEK293 Tl flux 0.0073, KCC2 retest ouab 0.02 and HEK293 Tl flux2 0.0098.
Screening COc1ccc(/C=c2\s/c(=C\C(=O)C(C)(C)C)[nH]c2=O)cc1O returned CHT block inactive, Rad51 HR inh -31, KCC2 mod 1.1 and CHT PAM inactive.
Screening COc1ccc(-c2cn(-c3ccc(C)cc3)c(=O)n2CC(=O)Nc2ccc(OC)cc2OC)cc1 returned CHT block inactive, Rad51 HR inh 2, CHT PAM inactive, KCC2 sec1 0.0067, KCC2 bumet counter 0.0043, KCC2 sec2 0.029, HEK293 Tl flux 0.0078, KCC2 retest ouab 0.017 and HEK293 Tl flux2 0.011.
`CCOC(=O)c1sc(=S)n(-c2cccc(C(F)(F)F)c2)c1SC` gave CHT block inactive, Rad51 HR inh -12, KCC2 mod -0.91 and CHT PAM inactive.
Screening Cc1cc([N+](=O)[O-])ccc1NCc1ccccc1 returned CHT block inactive, Rad51 HR inh 2, KCC2 mod -3.1*, CHT PAM inactive, KCC2 sec1 0.006, KCC2 bumet counter 0.0043, KCC2 sec2 0.023*, HEK293 Tl flux 0.0066, KCC2 retest ouab 0.017* and HEK293 Tl flux2 0.009.
`Cc1ccc(C(=S)N2CCN(Cc3ccccc3)CC2)cc1` gave CHT block inactive, Rad51 HR inh -70, KCC2 mod -3.3*, CHT PAM inactive, KCC2 sec1 inconclusive, KCC2 bumet counter 0.0064, KCC2 sec2 0.031, HEK293 Tl flux 0.0076, KCC2 retest ouab 0.015* and HEK293 Tl flux2 0.011.
Screening Cc1cccc(OCc2nnc(SCC(=O)c3cccs3)n2C)c1C returned CHT block inactive, Rad51 HR inh 4, KCC2 mod -4.5*, CHT PAM inactive, KCC2 sec1 0.0068, KCC2 bumet counter 0.0042, KCC2 sec2 0.024*, HEK293 Tl flux 0.0075, KCC2 retest ouab 0.016* and HEK293 Tl flux2 0.0096.
For Cn1nc([N+](=O)[O-])nc1Sc1cccc2cccnc12 the results were CHT block inactive, Rad51 HR inh -6, KCC2 mod 7.6*, CHT PAM inactive, KCC2 sec1 0.0099, KCC2 bumet counter 0.023*, KCC2 sec2 0.03, HEK293 Tl flux 0.013*, KCC2 retest ouab 0.023 and HEK293 Tl flux2 0.01.
Screening Cc1cc(C)n(C(=O)c2cc3ccccc3c(=O)o2)n1 returned CHT block inactive, Rad51 HR inh 8, KCC2 mod 0.014 and CHT PAM inactive.
CC1(C)Cc2c(sc(/N=C/N3CCCC3)c2C#N)C(C)(C)N1 was read as CHT block inactive, Rad51 HR inh -2, KCC2 mod -0.32 and CHT PAM inactive.
`Cc1ccc2cc(C)c3nnc(SCc4ccc(C(=O)O)cc4)n3c2c1C` gave CHT block inactive, Rad51 HR inh 6, KCC2 mod 3.1*, CHT PAM inactive, KCC2 sec1 0.0068, KCC2 bumet counter 0.0087*, KCC2 sec2 0.036, HEK293 Tl flux 0.011*, KCC2 retest ouab 0.023 and HEK293 Tl flux2 0.013*.
Screening Cc1cccc(OCc2n[nH]c(=S)n2Cc2ccccc2)c1 returned CHT block inactive, Rad51 HR inh -3, KCC2 mod 8.9*, CHT PAM inactive, KCC2 sec1 0.013*, KCC2 bumet counter 0.062*, KCC2 sec2 0.033, HEK293 Tl flux 0.018*, KCC2 retest ouab 0.026 and HEK293 Tl flux2 0.012*.
O=C(NCc1ccc2c(c1)OCO2)c1ccc(CS(=O)Cc2ccc(Cl)cc2)o1 (stereo not drawn) was read as CHT block inactive and CHT PAM inactive.
Screening Cc1c(C(=O)NCc2ccccn2)oc2ccc(S(=O)(=O)N3CCOCC3)cc12 returned CHT block inactive, KCC2 mod 5.2*, CHT PAM inactive, KCC2 sec1 0.0052, KCC2 bumet counter inconclusive, KCC2 sec2 inconclusive, HEK293 Tl flux 0.0079, KCC2 retest ouab 0.019 and HEK293 Tl flux2 0.011.
For COc1ccc(CN(C(=O)c2cc3ccccc3oc2=O)C2CCCC2)cc1 the results were CHT block inactive, Rad51 HR inh 6, KCC2 mod -5.1*, CHT PAM inactive, KCC2 sec1 0.0077, KCC2 bumet counter 0.0043, KCC2 sec2 0.031, HEK293 Tl flux inconclusive, KCC2 retest ouab inconclusive and HEK293 Tl flux2 0.011.
